Common to all, as to format: functional
For test [1], the system named is Tobacco mosaic virus. Briefly: Antiviral activity against Tobacco mosaic virus (TMV) assessed as inhibition of viral growth at 500 ug/mL. The following applies: read-out: GI. In a few lines: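 Leaves of 5–6-growth-stage tobacco were rub-inoculated with TMV juice (5.88 × 10−2 μg/mL), then cut into halves along the main vein. One half was immersed in 500 μg/mL compound and the other in double-distilled water, each for 20 min. Halves were cultured at 25 °C for 72 h, with at least 3 replicates. Inhibition % = (control − treated average lesion number)/control × 100.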

Test [2] deals with Tobacco mosaic virus. Briefly: Antiviral activity against Tobacco mosaic virus (TMV) inoculation on Nicotiana tabacum L. whole leaves assessed as virus infection protective effect at 500 ug/mL measured 3 to 4 days post inoculation. The method in brief: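 On N. tabacum L. leaves of the same age, compound was smeared on the left half and solvent on the right half as control. After 12 h, leaves were dusted with silicon carbide, brush-inoculated with TMV (6 × 10−3 mg/mL), then washed. Local lesions were counted 3–4 days later, in triplicate. Inhibition % was calculated from average lesion numbers versus control.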

Test [3] deals with Tobacco mosaic virus. The experiment in a line: Antiviral activity against Tobacco mosaic virus (TMV) inoculation on Nicotiana tabacum L. whole leaves assessed as virus infection curative effect at 500 ug/mL measured 3 to 4 days post inoculation. The method in brief:
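Whole N. tabacum L. leaves of the same age were inoculated with TMV (6.0 × 10−3 mg/mL), then washed and dried. Compound was then smeared on the left half and solvent on the right half as control. Local lesions were counted 3–4 days post-inoculation, in triplicate. Inhibition % was calculated from average lesion numbers versus control.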

Test [4] has as its system Tobacco mosaic virus. The experiment in a line: Antiviral activity against Tobacco mosaic virus (TMV) inoculation on Nicotiana tabacum L. whole leaves assessed as virus inactivation effect at 500 ug/mL measured 3 to 4 days post inoculation. In a few lines:
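TMV was mixed with an equal volume of compound solution for 30 min. The mixture was inoculated on the left half of N. tabacum L. leaves, and virus mixed with solvent on the right half as control. Local lesions were recorded 3–4 days post-inoculation, in triplicate. Inhibition % was calculated from average lesion numbers versus control.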

As for `COc1cc2cc(C(=O)N3CCC[C@H]3CO)c3cc(OC)c(OC)cc3c2cc1OC`, the inhibition of growth at 500 µg/mL in test [1] was found to be 32.8%. Also, the Activity is given as 25.6% in test [2], 30.2% in test [3] and 29.5% in test [4].
In the same order, the values of `COc1cc2c(Br)c(CN3CCC[C@H]3C(=N)OC(C)(C)C)c3cc(OC)c(OC)cc3c2cc1OC` are 39.7%, 42.2%, 40.3% and 36.6%.
With `CCN(CC)C(=O)[C@@H]1CCCN1Cc1c(Br)c2ccc(OC)cc2c2cc(OC)c(OC)cc12`, the inhibition of growth at 500 µg/mL in test [1] turned out to be 12.5%. The Activity in test [2] came out at 16.8%; in test [3] it was 8.9%; in test [4], 23.7%.
The matching figures for `CCN(CC)C(=O)[C@H]1CCCCN1Cc1c(Br)c2cc(OC)c(OC)cc2c2cc(OC)ccc12`: 12.1%, 21.3%, 17.6% and 15.4%.
In the same order, the values of `COc1ccc2c(Br)c(CN3CCC[C@H]3C#N)c3cc(OC)c(OC)cc3c2c1` are 20.9%, 24.5%, 18.9% and 27.7%.
Consider `CC(=O)N1CN(C(C)=O)C(=O)NC1=O`, for which the inhibition of growth at 500 µg/mL in test [1] was determined as 50%.
Turning to `COc1cc2cc(C(=O)N3CCC[C@H]3CBr)c3cc(OC)c(OC)cc3c2cc1OC`, the inhibition of growth at 500 µg/mL in test [1] is 21.9%. The figures for the Activity in test [2], in test [3] and in test [4] were 36.9%, 26.7% and 27.6%, respectively.
For the compound `COc1ccc(/C=C(/C(=O)O)c2ccc(OC)c(OC)c2)cc1OC`, in test [1], the inhibition of growth at 500 µg/mL is 2.3%. The figures for the Activity in test [2], in test [3] and in test [4] were 1.9%, 2.7% and 4.1%, respectively.
As to `COc1cc2cc(C(=O)N3CCC[C@H]3C(N)=O)c3cc(OC)c(OC)cc3c2cc1OC`, the inhibition of growth at 500 µg/mL in test [1] was determined as 27%. In addition, the Activity in test [2] is listed as 24.3%; in test [3], 23.5%; in test [4], 25.3%.
For the compound `COc1cc2cc(CN3C(=O)CC[C@H]3C(=O)OC(C)(C)C)c3cc(OC)c(OC)cc3c2cc1OC`, the inhibition of growth at 500 µg/mL in test [1] came out at 14.2%. Also, the results for the Activity in test [2], in test [3] and in test [4] were 23.5%, 16.8% and 27.1%, respectively.
In the case of `O=C1NCNC(=O)N1`, in test [1], the inhibition of growth at 500 µg/mL came to 50%.
As to `COc1cc2cc(C(=O)N3CCC[C@H]3C=O)c3cc(OC)c(OC)cc3c2cc1OC`, in test [1], the inhibition of growth at 500 µg/mL came to 22.2%. Besides, the figures for the Activity in test [2], in test [3] and in test [4] were 21.4%, 20.3% and 15.2%, respectively.
Turning to `COc1cc2cc(CN3C(=O)CC[C@H]3C(=O)O)c3cc(OC)c(OC)cc3c2cc1OC`, the inhibition of growth at 500 µg/mL in test [1] is 32.4%. Further, the Activity in test [2] was 35.3%; in test [3] it was 25.6%; in test [4], 33.7%.
The matching figures for `CCN(CC)C(=O)[C@@H]1CCCCN1Cc1c(Br)c2cc(OC)c(OC)cc2c2cc(OC)c(OC)cc12`: 19.7%, 28.5%, 26.3% and 21.5%.
For `COc1cc2cc(CN3CCC[C@H]3CO)c3cc(OC)c(OC)cc3c2cc1OC`, the inhibition of growth at 500 µg/mL in test [1] was determined as 15.9%. Besides, the Activity in test [2] is on record as 25.2%; in test [3], 23.5%; in test [4], 17.4%.
Turning to `CCN(CC)C(=O)[C@H]1CCCN1Cc1c(Br)c2cc(OC)c(OC)cc2c2c(Br)c(OC)ccc12`, in test [1], the inhibition of growth at 500 µg/mL is 42.6%. Besides, the Activity in test [2] was 39.2%; in test [3], 35.8%; in test [4], 30.2%.
In the case of `COc1ccc(/C=C(/C(=O)N2CCC[C@H]2CO)c2ccc(OC)c(OC)c2)cc1OC`, the inhibition of growth at 500 µg/mL in test [1] turned out to be 11.7%. The Activity was found to be 19.3% in test [2], 18.1% in test [3] and 20.9% in test [4].
Turning to `COc1cc2c(Br)c(CBr)c3cc(OC)c(OC)cc3c2cc1OC`, the inhibition of growth at 500 µg/mL in test [1] turned out to be 6.1%. In addition, the Activity in test [2] was determined as 5.2%; in test [3] it was 1.8%; in test [4] it was 4.3%.
As to `CCN(CC)C(=O)[C@H]1CCCCN1Cc1c(Br)c2cc(OC)c(OC)cc2c2cc(OC)c(OC)cc12`, the inhibition of growth at 500 µg/mL in test [1] worked out at 23.5%. In addition, the Activity in test [2] worked out at 21.7%; in test [3], 14.2%; in test [4] it was 13.7%.
On to `CCN(CC)C(=O)[C@H]1CCCN1Cc1c(Br)c2ccc(OC)c(Br)c2c2cc(OC)c(OC)cc12`, for which the inhibition of growth at 500 µg/mL in test [1] was determined as 22.4%. In addition, the Activity in test [2] is 20.3%; in test [3], 13.3%; in test [4], 10.4%.
The matching figures for `COc1cc2cc(CN3CCC[C@H]3CBr)c3cc(OC)c(OC)cc3c2cc1OC`: 32.1%, 21.1%, 16.3% and 20.3%.
For the compound `CCN(CC)C(=O)[C@@H]1CCCN1Cc1c(Br)c2cc(OC)c(OC)cc2c2cc(OC)ccc12`, the inhibition of growth at 500 µg/mL in test [1] amounted to 23.5%. In addition, the Activity in test [2] came out at 18.9%; in test [3] it was 14.2%; in test [4], 15.7%.
In the case of `COc1cc2c(Br)c(CN3CCC[C@H]3C(=O)O)c3cc(OC)c(OC)cc3c2cc1OC`, the inhibition of growth at 500 µg/mL in test [1] was determined as 20.4%. Also, the Activity came out at 10.2% in test [2], 13.5% in test [3] and 17% in test [4].
Consider `COc1cc2cc(C(=O)N3CCCCC3)c3cc(OC)c(OC)cc3c2cc1OC`, for which, in test [1], the inhibition of growth at 500 µg/mL stood at 32.5%. Also, the Activity in test [2] was 30.6%; in test [3], 28.9%; in test [4] it was 24.5%.
In the case of `CCN(CC)C(=O)[C@H]1CCCN1Cc1c(Br)c2ccc(OC)cc2c2cc(OC)c(OC)cc12`, the inhibition of growth at 500 µg/mL in test [1] is 35.6%. In addition, the Activity in test [2] was found to be 27.1%; in test [3] it was 31.6%; in test [4], 26.9%.
As to `NC(=O)c1ncn([C@@H]2O[C@H](CO)[C@@H](O)[C@H]2O)n1` [RIBAVIRIN], the inhibition of growth at 500 µg/mL in test [1] was 38.5%. In addition, the Activity was 34.2% in test [2], 34.5% in test [3] and 32.1% in test [4].
The matching figures for `COc1ccc2c(Br)c(CN3CCC[C@H]3C(N)=O)c3cc(OC)c(OC)cc3c2c1`: 35.5%, 32.4%, 30.7% and 12.3%.
The matching figures for `COc1cc2c(Br)c(CN3CCC[C@@H]3C(N)=O)c3cc(OC)c(OC)cc3c2cc1OC`: 10.5%, 15.3%, 12.2% and 0%.
With `CCN(CC)C(=O)[C@H]1CCCN1Cc1c(Br)c2cc(OC)c(OC)cc2c2cc(OC)c(OC)cc12`, the inhibition of growth at 500 µg/mL in test [1] came to 33.3%. For the same compound, the figures for the Activity in test [2], in test [3] and in test [4] were 27.6%, 30.2% and 21.3%, respectively.
As to `CCN(CC)C(=O)c1cccn1Cc1c(Br)c2cc(OC)c(OC)cc2c2cc(OC)c(OC)cc12`, the inhibition of growth at 500 µg/mL in test [1] is 18.2%. Also, the Activity in test [2] was found to be 13.1%; in test [3], 10.6%; in test [4], 20%.
Turning to `COc1ccc2c(CN3CCC[C@H]3C#N)c(Br)c3cc(OC)c(OC)cc3c2c1`, the inhibition of growth at 500 µg/mL in test [1] came out at 22.7%. In addition, the Activity is on record as 15.3% in test [2], 20.5% in test [3] and 12.6% in test [4].
`COc1cc2c(Br)c(CN3CCC[C@H]3C(N)=O)c3cc(OC)c(OC)cc3c2cc1OC`: the inhibition of growth at 500 µg/mL in test [1] is 44.3%. The Activity came out at 39.5% in test [2], 36.6% in test [3] and 42.1% in test [4].
The matching figures for `CCN(CC)C(=O)[C@@H]1CCCN1Cc1c(Br)c2ccc(OC)c(Br)c2c2cc(OC)c(OC)cc12`: 19.6%, 15.3%, 22.3% and 17.8%.
Regarding `CCN(CC)C(=O)[C@H]1CCCN1Cc1c(Br)c2cc(OC)c(OC)cc2c2cc(OC)ccc12`, the inhibition of growth at 500 µg/mL in test [1] was 35.7%. For the same compound, the Activity was determined as 33.1% in test [2], 31.4% in test [3] and 27.6% in test [4].
For `COC(=O)[C@@H]1CCCN1Cc1c(Br)c2cc(OC)c(OC)cc2c2cc(OC)c(OC)cc12`, in test [1], the inhibition of growth at 500 µg/mL was determined as 19.6%. For the same compound, the Activity in test [2] is 33.3%; in test [3] it was 27.8%; in test [4] it was 21.4%.

Values taken from ChEMBL document CHEMBL3045023, “Design, synthesis, and antiviral activity evaluation of phenanthrene-based antofine derivatives” (2012).
